ChEMBL document CHEMBL1159085, “Proteasome inhibition in human breast cancer cells with high catechol-O-methyltransferase activity by green tea polyphenol EGCG analogs” (Bioorg Med Chem, 2010)
Activity calls are given as the source filed them. The calls are words filed in the database; no cut-off is given here.

Key:
MDA-MB-231 [1] = assay: Antiproliferative activity against human MDA-MB-231 cells with high catechol-O-methyltransferase activity at 25 uM after 24 hrs by MTT assay; assay type: functional; settings: for inhibition at 25 µM: MDA-MB-231, 24 h
Summary of the method: (§1)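 MDA-MB-231 cells were grown in RPMI 1640 with 10% FBS, 100 units/ml penicillin and 100 μg/ml streptomycin at 37°C and 5% CO2. Triplicate wells were exposed to 25 or 50 μM compound for 24 h. MTT (1 mg/ml) was then added for 3 h at 37°C, and the formazan was dissolved in DMSO after the medium was removed.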

MDA-MB-231 [2] = assay: Antiproliferative activity against human MDA-MB-231 cells with high catechol-O-methyltransferase activity at 50 uM after 24 hrs by MTT assay; assay type: functional; summary of the method: as §1
MDA-MB-231 [3] = assay: Antiproliferative activity against human MDA-MB-231 cells at 25 to 50 uM after 24 hrs by MTT assay; assay type: functional; summary of the method: as §1
MDA-MB-231 [4] = assay: Inhibition of chymotrypsin like activity of 20S proteasome in human MDA-MB-231 cells assessed as cleavage of Suc-LLVY-AMC substrate after 2 hrs by fluorogenic assay; assay type: cell-based
Summary of the method: (§2)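 Crude MDA-MB-231 cell extract (5.7 μg) was used as the source of 26S proteasome. It was incubated with compound at a range of concentrations, or with solvent, plus 20 μM Suc-LLVY-AMC in 20 mM Tris-HCl, pH 7.5, for 2 h at 37°C. Chymotrypsin-like activity was read by fluorescence at 355 nm excitation and 460 nm emission.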

Oryctolagus cuniculus [5] = organism: Oryctolagus cuniculus; assay: Inhibition of chymotrypsin like activity of rabbit 20S proteasome assessed as cleavage of Suc-LLVY-AMC substrate at 50 uM after 2 hrs by fluorogenic assay
Summary of the method: (§3)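 Purified rabbit 20S proteasome (35 ng) was incubated with 20 μM Suc-LLVY-AMC in 20 mM Tris-HCl, pH 7.5, with compound at various concentrations or solvent, for 2 h at 37°C. Fluorogenic substrate hydrolysis was then measured at 355 nm excitation and 460 nm emission.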

MDA-MB-231 [6] = assay: Inhibition of 20S proteasome in human MDA-MB-231 cells assessed as accumulation of proteasome substrate at 50 uM after 22 hrs by Western blot; assay type: cell-based
Summary of the method: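 Intact MDA-MB-231 cells were cultured in RPMI 1640 with 10% FBS and penicillin/streptomycin at 37°C and 5% CO2. They were treated with 50 μM compound for 22 h. Accumulation of ubiquitinated proteins, used as a measure of proteasome substrates, was then detected by Western blotting of cell lysates.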

MDA-MB-231 [7] = assay: Inhibition of chymotrypsin like activity of 20S proteasome in COMT inhibitor 3,5-dinitrocatechol pretreated human MDA-MB-231 cells lysates with high catechol-O-methyltransferase activity assessed as cleavage of Suc-LLVY-AMC substrate at 10 uM after 2 hrs by fluorogenic assay; assay type: cell-free
Summary of the method: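 MDA-MB-231 cell extract (5.7 μg) was pre-treated with 10 μM 3,5-dinitrocatechol for 20 min. Compound and 20 μM Suc-LLVY-AMC were then added in 20 mM Tris-HCl, pH 7.5, and incubated for 2 h at 37°C. AMC release was read by fluorescence at 355 nm excitation and 460 nm emission.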

Oryctolagus cuniculus [8] = organism: Oryctolagus cuniculus; assay: (§4) Inhibition of chymotrypsin like activity of rabbit 20S proteasome assessed as cleavage of Suc-LLVY-AMC substrate after 2 hrs by fluorogenic assay; summary of the method: as §3
MDA-MB-231 [9] = assay: Inhibition of chymotrypsin like activity of 20S proteasome in human MDA-MB-231 cells lysates with high catechol-O-methyltransferase activity assessed as cleavage of Suc-LLVY-AMC substrate at 10 uM after 2 hrs by fluorogenic assay
Summary of the method: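 MDA-MB-231 cell extract (5.7 μg protein) incubated with test agent or solvent and 20 μM Suc-LLVY-AMC in 20 mM Tris–HCl pH 7.5 for 2 h at 37°C. Chymotrypsin-like activity read as AMC fluorescence (ex 355 nm, em 460 nm).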

[10] = Inhibition of chymotrypsin like activity of proteasome; assay type: subcellular
[11] = as §4; parameters: species or system Oryctolagus cuniculus; summary of the method: as §3
MDA-MB-231 [12] = assay: Inhibition of chymotrypsin like activity of 20S proteasome in human MDA-MB-231 cells lysates with high catechol-O-methyltransferase activity assessed as cleavage of Suc-LLVY-AMC substrate at 1 to 10 uM after 2 hrs by fluorogenic assay; assay type: cell-free; summary of the method: as §2

CC(=O)Oc1cc(C(=O)O[C@H]2Cc3ccccc3C[C@H]2OC(=O)c2cc(OC(C)=O)c(OC(C)=O)c(OC(C)=O)c2)cc(OC(C)=O)c1OC(C)=O
growth inhibition (GI) (MDA-MB-231 [1]): Active
inhibition at 25 µM (MDA-MB-231 [1]): 48%
growth inhibition (GI) (MDA-MB-231 [2]): Active
growth inhibition (GI) (MDA-MB-231 [3]): 50%
inhibition (MDA-MB-231 [4]): inactive

CC(=O)Oc1cc(C(=O)O[C@H]2Cc3ccccc3C[C@H]2OC(C)=O)cc(OC(C)=O)c1OC(C)=O
inhibition (MDA-MB-231 [4]): inactive

O=C(O[C@H]1Cc2ccccc2C[C@H]1O)c1cc(O)cc(O)c1
inhibition (Oryctolagus cuniculus [5]): inactive

O=C(O[C@H]1Cc2ccccc2C[C@H]1O)c1cc(O)c(O)c(O)c1
inhibition (Oryctolagus cuniculus [5]): inactive

CC(=O)Oc1cc(OC(C)=O)cc(C(=O)O[C@H]2Cc3ccccc3C[C@H]2OC(=O)c2cc(OC(C)=O)cc(OC(C)=O)c2)c1
growth inhibition (GI) (MDA-MB-231 [1]): Active
inhibition at 25 µM (MDA-MB-231 [1]): 69%
growth inhibition (GI) (MDA-MB-231 [2]): Active
inhibition at 50 µM (MDA-MB-231 [2]; MDA-MB-231, 24 h, read-out: INH): 69%
inhibition (MDA-MB-231 [6]): Active
inhibition (MDA-MB-231 [4]): inactive

O=C(O[C@@H]1Cc2c(O)cc(O)cc2O[C@@H]1c1cc(O)c(O)c(O)c1)c1cc(O)c(O)c(O)c1 (stereo in doubt; 1)
inhibition (MDA-MB-231 [7]): Active
inhibition (Oryctolagus cuniculus [8]): Active
inhibition (MDA-MB-231 [9]): 22%

CC(=O)Oc1cc(OC(C)=O)c2c(c1)O[C@H](c1cc(OC(C)=O)c(OC(C)=O)c(OC(C)=O)c1)[C@H](OC(=O)c1cc(OC(C)=O)c(OC(C)=O)c(OC(C)=O)c1)C2
inhibition at 25 µM (MDA-MB-231 [1]): 42%
growth inhibition (GI) (MDA-MB-231 [3]): 0%
inhibition (MDA-MB-231 [4]): inactive

O=C(O[C@@H]1Cc2c(O)cc(O)cc2O[C@@H]1c1cc(O)c(O)c(O)c1)c1cc(O)c(O)c(O)c1 (stereo in doubt; 3) [EPIGALOCATECHIN GALLATE]
IC50 [10]: 170 nM

O=C(O[C@H]1Cc2ccccc2C[C@H]1OC(=O)c1cc(O)c(O)c(O)c1)c1cc(O)c(O)c(O)c1
inhibition (MDA-MB-231 [7]): Active
IC50 [11]: 19000 nM
IC50 [10]: 340 nM
inhibition (MDA-MB-231 [12]): 10%

O=C(O[C@H]1Cc2ccccc2C[C@H]1OC(=O)c1cc(O)cc(O)c1)c1cc(O)cc(O)c1
inhibition (MDA-MB-231 [7]): Active
IC50 [11]: 29000 nM
inhibition (MDA-MB-231 [12]): 18%

CC(=O)Oc1cc(OC(C)=O)cc(C(=O)O[C@H]2Cc3ccccc3C[C@H]2OC(C)=O)c1
inhibition (MDA-MB-231 [4]): inactive

O=C(O[C@@H]1Cc2c(O)cc(O)cc2O[C@@H]1c1cc(O)c(O)c(O)c1)c1cc(O)c(O)c(O)c1 (stereo in doubt; 1) [EPIGALOCATECHIN GALLATE]
IC50 [10]: 86 nM
